# Reference: publication PMC6028938 (Neurobiology of disease, 2018)
# pIC50: −log10 of the molar value.
# What was measured:
# PKA pathway = settings: postnatal day 7 ATXN1[82Q] mouse cerebellar slices; cited from earlier work
# mice = settings: mouse
# endogenous human ATXN1 = experiment: SCA1 patient iPSC-derived neuronal cells, western blot of ATXN1; type: cell-based; settings: 10 μM, two-day treatment
# Procedure, shortened: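 NPCs differentiated 7 days in DMEM/F12 with 100 ng/ml FGF8, 200 ng/mL SHH and 1:100 N2; β-III tubulin-stained. Treated 2 days with 10 μM test compound, lysed in Tris-Triton buffer. Western blot: MoAb-17 (1 ng/μl) for pS776, 11750 for total ATXN1, GAPDH-normalised.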
# PKA = settings: cited from earlier work
# Atxn1[66Q] and Atxn1[2Q] = experiment: GSK690693 treatment in Atxn1 66Q/2Q cerebellar slice cultures; type: cell-based, mouse; settings: 10 μM
# PKA CαM120A [1] = target: T1, PKA CαM120A (Mus musculus, UniProt P05132, M121A); type: biochemical
# PKA CαM120A [2] = target: T1, PKA CαM120A; experiment: Atxn1 2Q/2Q; type: cell-based
# [3] = test system: RFP-ATXN1[82Q] in DAOY cells; experiment: Live cell imaging of DAOY cells stably expressing RFP-ATXN1[82Q]; type: cell-based, human
# Procedure, shortened: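 DAOY cells stably carrying RFP-ATXN1[82Q]-IRES-YFP, grown on 35 mm plates and moved to imaging chambers heated to 37 °C. At time zero, 10 nM test compound or DMSO vehicle was added. Brightfield and RFP images were taken every 2 minutes on an inverted fluorescence microscope.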
# MSK = settings: read-out: IC50 as MSK inhibitor; cited from earlier work
# [4] = mice, delivered in drinking water or by IP injection; cited from earlier work
# CαM120A = CαM120A (Mus musculus, UniProt P05132, M121A); experiment: 1-NM-PP1 delivered in vivo; settings: cage drinking water or intra-cerebro-ventricular injections, data not shown
# [5] = one day of exposure, P10 slices
# [6] = 20 μM 1-NM-PP1, three-day incubation, vs no treatment or DMSO
smiles,measurement,setting,value
C=C[C@@]1(C)CC(=O)[C@]2(O)[C@@]3(C)[C@@H](O)CCC(C)(C)[C@@H]3[C@H](O)[C@H](OC(C)=O)[C@@]2(C)O1 [forskolin],dendritic morphology of cerebellar slices,PKA pathway,enhanced dendritic morphological abnormalities
"CCn1c(-c2nonc2N)nc2c(C#CC(C)(C)O)ncc(OC[C@H]3CCCNC3)c21 [GSK690693, 4-[2-(4-Amino-1,2,5-oxadiazol-3-yl)-1-ethyl-7-[(3S)-3-piperidinylmethoxy)-1H-imidazo[4,5-c]pyridin-4-yl]-2-methyl-3-butyn-2-ol]",toxicity in vivo,mice,very toxic with treated mice having seizures
same,reduction of endogenous ATXN1 levels,endogenous human ATXN1,44%
same,IC50s for AGC kinase family members including PKA (in words),PKA,nanomolar
same,S776 phosphorylation status (MoAB-17 blot),Atxn1[66Q] and Atxn1[2Q]; by 5 days of treatment,decrease in pS776
same,phosphorylation of other cerebellar proteins with PKA consensus site RRX(S/T) (pan-PKA substrates antibody),Atxn1[66Q] and Atxn1[2Q]; by one day of treatment,Inhibition
same,reduction of Atxn1[2Q] level,Atxn1[66Q] and Atxn1[2Q]; five days,68%
same,reduction of Atxn1[66Q] level,Atxn1[66Q] and Atxn1[2Q]; five days,70%
same,reduction of Atxn1[2Q] level,Atxn1[66Q] and Atxn1[2Q]; [5],22%
same,reduction of Atxn1[66Q] level,Atxn1[66Q] and Atxn1[2Q]; [5],29%
same,reduction of Atxn1[2Q] level,Atxn1[66Q] and Atxn1[2Q]; three days,54%
same,reduction of Atxn1[66Q] level,Atxn1[66Q] and Atxn1[2Q]; three days,56%
same,concentration that blocks ATXN1[30Q]-S776 phosphorylation,PKA CαM120A [1]; Cα M120A cerebellar extracts as kinase source,≤ 10 nM
same,amount of Atxn1[2Q] protein,"PKA CαM120A [2]; 10 μM GSK690693, two days",significantly decreased
same,pan-PKA substrate phosphorylation,"PKA CαM120A [2]; 10 μM GSK690693, two days",dramatically decreased
CN[C@@H]1C[C@H]2O[C@@](C)([C@@H]1OC)n1c3ccccc3c3c4c(c5c6ccccc6n2c5c31)C(=O)NC4 [Staurosporine],RFP-ATXN1[82Q] signal,"[3]; 10 nM staurosporine, as early as two minutes post-treatment, continued to decrease out to six minutes, 37 °C",substantially diminished
same,fluorescently tagged ATXN1[82Q] detectability,[3]; after four minutes of exposure to staurosporine,no longer detectable
CCn1c(-c2nonc2N)nc2cncc(CNC3CCNCC3)c21 [SB-747651A],pIC50,MSK,7.96
same,inhibitory activity towards PKA relative to MSK (less),PKA,approximately 10 fold
CC(C)(C)n1nc(Cc2cccc3ccccc23)c2c(N)ncnc21 [1-NM-PP1],blood brain barrier crossing,[4],cross the blood brain barrier
same,inhibition of CαM120A in vivo,CαM120A,failed
same,inhibition of S776 phosphorylation,"PKA CαM120A [1]; 10 μM 1-NM-PP1, the highest dose tested",Subtle inhibition
same,level of Atxn1[2Q] protein,PKA CαM120A [2]; [6],failed to affect
same,phosphorylation of pan-PKA substrates,PKA CαM120A [2]; [6],failed to affect
